Drawing on ChEMBL document CHEMBL1955761, “Privileged scaffolds or promiscuous binders: a comparative study on rhodanines and related heterocycles in medicinal chemistry” (J Med Chem, 2012), this text covers inhibition for 28 molecules.

SMILES strings stand for the structures. Activity calls are given as the source filed them.

The term inhibition denotes the change of the read-out against control, counted positive when it falls.

The target in one assay is Prothrombin (Bos taurus) (UniProt P00735). Description: Inhibition of bovine plasma thrombin using Boc-Val-Pro-Arg-AMC as substrate at 25 uM preincubated for 15 mins measured after 10 mins by fluorimetric assay. In short, it runs like this:
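Purchased bovine plasma thrombin at 10 nM final, preincubated 15 min with 25 μM inhibitor; reaction started with 50 μM substrate. Buffer 50 mM Tris-HCl pH 7.5, 150 mM NaCl, 0.05% Tween 20. Triplicate, averaged.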

Assay [1] concerns Escherichia coli. Kind of assay: Inhibition of Escherichia coli MetAP at 10 uM after 15 mins by fluorescence analysis.
Another assay has as its system Dengue virus. Kind of assay: Inhibition of Dengue virus NS2B-NS3 protease using Abz-NleKRRS-3-(NO2)Y as substrate at 50 uM preincubated for 15 mins measured every sec for 15 mins by fluorimetric analysis.
For assay [2], the system named is Escherichia coli. Kind of assay: Inhibition of Escherichia coli MurA using PEP as substrate assessed as inorganic phosphate release at 25 uM preincubated for 10 mins measured after 60 mins […].

For the molecule `CC(=O)N1C(=S)NC(=O)[C@@H]1Cc1c[nH]c2ccccc12`, the inhibition result at Prothrombin (Bos taurus), in the assay with Escherichia coli [1], in the assay with Dengue virus and in the assay on Escherichia coli [2] was “inactive” each time.
Regarding `O=C1NC(=O)/C(=C/c2ccc(O)c(O)c2)S1`, the inhibition worked out at 37% on Prothrombin (Bos taurus), 90% in the assay with Escherichia coli [1], 44% in the assay on Dengue virus and 78% in the assay on Escherichia coli [2].
For `O=C1NC(=S)N/C1=C1/CCOc2ccccc21` the same measures were 18%, 28%, 43% and 43%.
For `O=C1NC(=O)C(Cc2cccs2)N1` (configuration not stated) the same measures were “inactive”, “inactive”, “inactive” and “inactive”.
As to `O=C1NC(=O)[C@H](Cc2c[nH]c3ccccc23)N1`, the inhibition entry on Prothrombin (Bos taurus), in the assay with Dengue virus and in the assay with Escherichia coli [2] was “inactive” each time. The inhibition with Escherichia coli [1] came out at 19%.
Take `O=C1NC(=S)N/C1=C\c1cccs1`: the inhibition was 16% at Prothrombin (Bos taurus) and 48% in the assay on Dengue virus. Moreover, the inhibition result with Escherichia coli [1] and in the assay with Escherichia coli [2] was “inactive” each time.
Regarding `CN(C)c1ccc(/C=C2\SC(=O)NC2=O)cc1`, the inhibition against Prothrombin (Bos taurus) stood at 11%; with Escherichia coli [1], 13%; in the assay with Dengue virus it was 20%. The inhibition result in the assay with Escherichia coli [2] is “inactive”.
For `C/C(=C1/NC(=S)NC1=O)c1ccc2ccccc2c1`, the figures for the inhibition on Prothrombin (Bos taurus), in the assay on Escherichia coli [1] and with Dengue virus were 10%, 15% and 33%, respectively. For the same molecule, in the assay on Escherichia coli [2], the inhibition result is “inactive”.
The matching figures for `Cc1ccc(/C=C2\NC(=O)NC2=O)cc1`: “inactive”, 11%, “inactive” and “inactive”.
The matching figures for `Nc1ccc(/C=C2\SC(=S)NC2=O)cc1`: 11%, “inactive”, “inactive” and “inactive”.
With `O=C1NC(=O)/C(=C/c2ccc(Cl)s2)N1`, the inhibition against Prothrombin (Bos taurus) worked out at 25%; with Dengue virus, 16%; with Escherichia coli [2], 38%. For the same molecule, the inhibition entry with Escherichia coli [1] is “inactive”.
The matching figures for `O=C1NC(=S)N[C@H]1Cc1c[nH]c2ccccc12`: “inactive”, “inactive”, 11% and 13%.
In the case of `COc1ccccc1/C=C1\NC(=O)NC1=O`, the inhibition entry on Prothrombin (Bos taurus), with Escherichia coli [1] and in the assay with Escherichia coli [2] was “inactive” each time. Besides, the inhibition in the assay with Dengue virus was found to be 18%.
Consider `O=C1NC(=O)/C(=C/c2cccc(O)c2)S1`, for which the inhibition entry on Prothrombin (Bos taurus) and in the assay with Escherichia coli [2] was “inactive” in each case. The values for the inhibition in the assay on Escherichia coli [1] and in the assay on Dengue virus were 11% and 18%, respectively.
For the molecule `CC(=O)N1C(=S)NC(=O)[C@@H]1Cc1ccc(O)cc1`, the inhibition entry on Prothrombin (Bos taurus), with Escherichia coli [1], in the assay on Dengue virus and in the assay on Escherichia coli [2] was “inactive” throughout.
For `O=C1NC(=S)NC1Cc1ccc(O)c(O)c1` (configuration not stated), the inhibition result at Prothrombin (Bos taurus) was “inactive”. In addition, the inhibition with Escherichia coli [1] was 73%; in the assay with Dengue virus it was 15%; in the assay on Escherichia coli [2], 63%.
For `O=C1NC(=S)N/C1=C\c1ccc([N+](=O)[O-])cc1` the same measures were 19%, 13%, 35% and 15%.
For `Cn1cc(/C=C2\NC(=S)NC2=O)c2ccccc21`, the inhibition is 22% on Prothrombin (Bos taurus), 50% in the assay with Dengue virus and 16% in the assay on Escherichia coli [2]. In addition, the inhibition entry in the assay with Escherichia coli [1] was “inactive”.
The matching figures for `O=C1NC(=S)NC1=C(c1ccccc1)c1ccccc1`: “inactive”, “inactive”, “inactive” and 24%.
As for `C/C(=C1/NC(=S)NC1=O)c1ccc(F)cc1`, the inhibition at Prothrombin (Bos taurus) is 23%; with Escherichia coli [1] it was 18%; in the assay on Escherichia coli [2], 29%. Moreover, in the assay with Dengue virus, the inhibition entry was “inactive”.
The matching figures for `CC(=O)n1cc(/C=C2\SC(=O)NC2=O)c2ccccc21`: “inactive”, “inactive”, “inactive” and 11%.
The matching figures for `O=C1NC(=S)N/C1=C\c1ccc(Br)s1`: 17%, 10%, 75% and 46%.
Consider `O=C1NC(=S)S/C1=C\c1ccc(Cl)s1`, for which the inhibition turned out to be 27% at Prothrombin (Bos taurus), 54% with Dengue virus and 13% in the assay with Escherichia coli [2]. For the same molecule, the inhibition result in the assay on Escherichia coli [1] is “inactive”.
Regarding `Cc1ccc(/C=C2\NC(=S)NC2=O)cc1`, the inhibition stood at 14% on Prothrombin (Bos taurus), 15% in the assay with Escherichia coli [1] and 31% with Dengue virus. The inhibition result in the assay with Escherichia coli [2] is “inactive”.
For `N#Cc1ccc(/C=C2\NC(=S)NC2=O)cc1` the same measures were 11%, “inactive”, 37% and “inactive”.
Consider `CCCCC/C=C1\SC(=S)NC1=O`, for which the inhibition against Prothrombin (Bos taurus) came out at 18%; in the assay with Escherichia coli [1] it was 21%; in the assay on Dengue virus, 35%; in the assay with Escherichia coli [2], 14%.
The matching figures for `CCCC/C=C/C1SC(=S)NC1=O` (configuration not stated): “inactive”, 17%, 18% and 10%.
The matching figures for `O=C1NC(=S)N/C1=C\c1sccc1Cl`: 19%, “inactive”, 46% and 19%.
